From ChEMBL document CHEMBL3112403, “Design, synthesis and evaluation of second generation MurF inhibitors based on a cyanothiophene scaffold” (Eur J Med Chem, 2014)

How the values were obtained:
[1] = tested on: Escherichia coli; experiment: Antibacterial activity against Escherichia coli 1411 assessed as growth inhibition by broth microdilution method; assay type: functional
Summary of the method: (§1)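 MICs by broth microdilution in Mueller-Hinton broth following CLSI guidelines.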

[2] = tested on: Escherichia coli; experiment: Antibacterial activity against Escherichia coli SM1411 harboring acrAB deletion mutant assessed as growth inhibition by broth microdilution method; assay type: functional
Summary of the method: (§2)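 MIC by broth microdilution in Mueller-Hinton broth following CLSI guidelines. ES100 is the tolC derivative of AB734, and SM1411 is the acrAB derivative of 1411; both are efflux-deficient E. coli strains. Growth inhibition was read as the minimum inhibitory concentration.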

[3] = tested on: Escherichia coli; experiment: Antibacterial activity against Escherichia coli ES100 harboring tolC deletion mutant assessed as growth inhibition by broth microdilution method; assay type: functional; summary of the method: as §2
[4] = tested on: Escherichia coli; experiment: Antibacterial activity against Escherichia coli AB734 assessed as growth inhibition by broth microdilution method in presence of polymyxin B nonapeptide; assay type: functional
Summary of the method: (§3)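 Broth microdilution MIC in Mueller-Hinton broth per CLSI, run with 4 µg/mL polymyxin B nonapeptide to permeabilize the outer membrane.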

[5] = tested on: Escherichia coli; experiment: Antibacterial activity against Escherichia coli AB734 assessed as growth inhibition by broth microdilution method; assay type: functional; summary of the method: as §1
[6] = tested on: Staphylococcus aureus; experiment: Antibacterial activity against Staphylococcus aureus SH1000 assessed as growth inhibition by broth microdilution method; assay type: functional; summary of the method: as §1
[7] = tested on: Escherichia coli; experiment: Antibacterial activity against Escherichia coli 1411 assessed as growth inhibition by broth microdilution method in presence of polymyxin B nonapeptide; assay type: functional; summary of the method: as §3
[8] = Inhibition of Escherichia coli MurF ligase using D-Ala-D-Ala as substrate after 15 mins by malachite green assay
Summary of the method: (§4)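 After 15 min at 37 °C, Biomol reagent was added and phosphate read at 650 nm, in duplicate. RA was taken relative to a 5% DMSO control. IC50 was taken as the concentration giving 50% RA, from seven concentrations.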

[9] = biological target: T1, UDP-N-acetylmuramoyl-tripeptide--D-alanyl-D-alanine ligase (Streptococcus pneumoniae, UniProt Q9ZHC3); experiment: Inhibition of Streptococcus pneumoniae MurF ligase using D-Ala-D-Ala as substrate after 15 mins by malachite green assay
T1 sequence (Q9ZHC3 whole entry): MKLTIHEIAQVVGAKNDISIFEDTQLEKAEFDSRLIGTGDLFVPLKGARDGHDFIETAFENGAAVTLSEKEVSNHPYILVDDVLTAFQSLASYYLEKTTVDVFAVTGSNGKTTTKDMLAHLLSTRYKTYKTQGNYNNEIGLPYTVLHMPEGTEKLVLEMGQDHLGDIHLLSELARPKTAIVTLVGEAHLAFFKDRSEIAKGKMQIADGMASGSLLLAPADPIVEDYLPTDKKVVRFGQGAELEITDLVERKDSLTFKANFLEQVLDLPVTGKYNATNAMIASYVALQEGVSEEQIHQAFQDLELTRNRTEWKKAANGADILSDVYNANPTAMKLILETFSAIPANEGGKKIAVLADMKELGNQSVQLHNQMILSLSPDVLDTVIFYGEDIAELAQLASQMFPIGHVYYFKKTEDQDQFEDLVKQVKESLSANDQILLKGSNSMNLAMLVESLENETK
Summary of the method: (§5)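 Purified S. pneumoniae MurF in 50 mM Hepes pH 8.0 with 50 mM MgCl2, 0.005% Triton X-114, 100 µM D-Ala-D-Ala, 50 µM UMtri-L-Lys and 250 µM ATP, with 5% DMSO final. After 15 min at 37 °C, Biomol reagent was added and absorbance read at 650 nm, in duplicate. RA was taken against a 5% DMSO control. IC50 was the 50% RA point from seven concentrations.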

[10] = tested on: Escherichia coli; experiment: Inhibition of […] MurF ligase using D-Ala-D-Ala as substrate assessed as residual activity at 250 uM after 15 mins by malachite green assay; summary of the method: as §4
[11] = biological target: T2, UDP-N-acetylmuramoyl-tripeptide--D-alanyl-D-alanine ligase (Streptococcus pneumoniae) (UniProt Q9ZHC3); experiment: Inhibition of Streptococcus pneumoniae MurF ligase using D-Ala-D-Ala as substrate assessed as residual activity at 250 uM after 15 mins by malachite green assay; summary of the method: as §5
T2 sequence (whole entry): T1 sequence (Q9ZHC3 whole entry)

| SMILES | MIC [1] | MIC [2] | MIC [3] | MIC [4] | MIC [5] | MIC [6] | MIC [7] | IC50 [8] | IC50 [9] | Activity [10] | Activity [11] |
| --- | --- | --- | --- | --- | --- | --- | --- | --- | --- | --- | --- |
| Cl.N#Cc1c(NC(=O)c2cc(OCCCNC(=N)N)ccc2Cl)sc2c1CCCC2 | 32 µg/mL | 16 µg/mL | 8 µg/mL | 32 µg/mL | 32 µg/mL | > 256 µg/mL | 32 µg/mL | 102 µM | 78 µM |  |  |
| N#Cc1c(NC(=O)c2cc(OCCN)ccc2Cl)sc2c1CCN(Cc1ccc(C(=O)O)cc1)C2 | > 256 µg/mL | > 256 µg/mL | > 256 µg/mL | > 256 µg/mL | > 256 µg/mL | > 256 µg/mL | > 256 µg/mL | 336 µM | 663 µM |  |  |
| COc1ccc(CN2CCc3c(sc(NC(=O)c4cc(OCCNC(=N)N)ccc4Cl)c3C#N)C2)cc1.Cl | 32 µg/mL | 32 µg/mL | 8 µg/mL | 32 µg/mL | 32 µg/mL | 32 µg/mL | 32 µg/mL | 78 µM | 61 µM |  |  |
| N#Cc1c(NC(=O)c2cc(OCCNC(=O)C(F)(F)F)ccc2Cl)sc2c1CCN(Cc1ccccc1)C2 | > 256 µg/mL | > 256 µg/mL | > 256 µg/mL | > 256 µg/mL | > 256 µg/mL | > 256 µg/mL | > 256 µg/mL |  | 172 µM | 46% |  |
| N#Cc1c(NC(=O)c2cc(OCCN)ccc2Cl)sc2c1CCN(Cc1cccc(O)c1)C2 | 128 µg/mL | 64 µg/mL | 64 µg/mL | 64 µg/mL | 128 µg/mL | > 256 µg/mL | 64 µg/mL | 150 µM | 119 µM |  |  |
| COC(=O)c1ccc(CN2CCc3c(sc(NC(=O)c4cc(OCCNC(=O)C(F)(F)F)ccc4Cl)c3C#N)C2)cc1 | > 256 µg/mL | > 256 µg/mL | > 256 µg/mL | > 256 µg/mL | > 256 µg/mL | > 256 µg/mL | > 256 µg/mL | 255 µM |  |  | 55% |
| CC(=O)Oc1ccc(C2CCc3c(sc(NC(=O)c4cc(OCCNC(=O)C(F)(F)F)ccc4Cl)c3C#N)C2)cc1 (centres undefined) |  |  |  |  |  |  |  |  |  | 101% | 98% |
| Cl.N#Cc1c(NC(=O)c2cc(OCCNC(=N)N)ccc2Cl)sc2c1CCN(Cc1cccc(O)c1)C2 | 128 µg/mL | 64 µg/mL | 32 µg/mL | 64 µg/mL | 128 µg/mL | 32 µg/mL | 64 µg/mL | 143 µM | 117 µM |  |  |
| COC(=O)c1ccc(CN2CCc3c(sc(NC(=O)c4cc(OCCN)ccc4Cl)c3C#N)C2)cc1 | > 256 µg/mL | 64 µg/mL | 32 µg/mL | 64 µg/mL | > 256 µg/mL | 128 µg/mL | 64 µg/mL | 88 µM | 109 µM |  |  |
| N#Cc1c(NC(=O)c2cc(OCCNC(=O)C(F)(F)F)ccc2Cl)sc2c1CCN(Cc1ccc(-n3cnnn3)cc1)C2 | > 256 µg/mL | > 256 µg/mL | 64 µg/mL | > 256 µg/mL | > 256 µg/mL | > 256 µg/mL | > 256 µg/mL | 152 µM | 103 µM |  |  |
| N#Cc1c(NC(=O)c2cc(OCCCN)ccc2Cl)sc2c1CCCC2 | 64 µg/mL | 32 µg/mL | 32 µg/mL | 32 µg/mL | 64 µg/mL | 128 µg/mL | 32 µg/mL | 272 µM | 128 µM |  |  |
| N#Cc1ccc(CN2CCc3c(sc(NC(=O)c4cc(OCCNC(=O)C(F)(F)F)ccc4Cl)c3C#N)C2)cc1 | > 256 µg/mL | > 256 µg/mL | > 256 µg/mL | > 256 µg/mL | > 256 µg/mL | > 256 µg/mL | > 256 µg/mL |  |  | 45% | 55% |
| Cl.N#Cc1c(NC(=O)c2cc(OCCN)ccc2Cl)sc2c1CCCC2 | 128 µg/mL | 32 µg/mL | 32 µg/mL | 32 µg/mL | 128 µg/mL | 128 µg/mL | 32 µg/mL | 208 µM | 170 µM |  |  |
| N#Cc1c(NC(=O)c2cc(OCCN)ccc2Cl)sc2c1CCN(Cc1ccc(-n3cnnn3)cc1)C2 | > 256 µg/mL | > 256 µg/mL | > 256 µg/mL | > 256 µg/mL | > 256 µg/mL | > 256 µg/mL | > 256 µg/mL | 83 µM | 454 µM |  |  |
| Cl.N#Cc1c(NC(=O)c2cccc(OCCNC(=N)N)c2)sc2c1CCCC2 | 64 µg/mL | 16 µg/mL | 16 µg/mL | > 256 µg/mL | 64 µg/mL | 64 µg/mL | 64 µg/mL | 258 µM | 167 µM |  |  |
| N#Cc1ccc(CN2CCc3c(sc(NC(=O)c4cc(OCCN)ccc4Cl)c3C#N)C2)cc1 | < 256 µg/mL | 64 µg/mL | 32 µg/mL | 64 µg/mL | < 256 µg/mL | 128 µg/mL | 64 µg/mL | 76 µM | 107 µM |  |  |
| N#Cc1c(NC(=O)c2cc(OCCN)ccc2Cl)sc2c1CCN(Cc1ccccc1)C2 | 64 µg/mL | 32 µg/mL | 16 µg/mL | 32 µg/mL | 64 µg/mL | 64 µg/mL | 32 µg/mL | 84 µM | 51 µM |  |  |
| N#Cc1c(NC(=O)c2cc(OCCN)ccc2Cl)sc2c1CCC(c1ccc(O)cc1)C2 (centres undefined) | > 256 µg/mL | 32 µg/mL | 8 µg/mL | 16 µg/mL | > 256 µg/mL | > 256 µg/mL | 16 µg/mL | 81 µM | 58 µM |  |  |
| N#Cc1c(NC(=O)c2cc(OCCN)ccc2Cl)sc2c1CCNC2 | > 256 µg/mL | > 256 µg/mL | > 256 µg/mL | > 256 µg/mL | > 256 µg/mL | > 256 µg/mL | > 256 µg/mL |  |  | 65% | 85% |
| COc1ccc(CN2CCc3c(sc(NC(=O)c4cc(OCCNC(=O)C(F)(F)F)ccc4Cl)c3C#N)C2)cc1 | > 256 µg/mL | > 256 µg/mL | > 256 µg/mL | > 256 µg/mL | > 256 µg/mL | > 256 µg/mL | > 256 µg/mL |  | 154 µM | 81% |  |
| N#Cc1c(NC(=O)c2cc(OCCNC(=O)C(F)(F)F)ccc2Cl)sc2c1CCN(Cc1cccc(O)c1)C2 | > 256 µg/mL | > 256 µg/mL | > 256 µg/mL | > 256 µg/mL | > 256 µg/mL | > 256 µg/mL | > 256 µg/mL |  |  | 56% | 71% |
| Cl.N#Cc1c(NC(=O)c2cc(OCCNC(=N)N)ccc2Cl)sc2c1CCCC2 | 16 µg/mL | 8 µg/mL | 8 µg/mL | 8 µg/mL | 16 µg/mL | 64 µg/mL | 8 µg/mL | 56 µM | 75 µM |  |  |
| CC(C)(C)OC(=O)N1CCc2c(sc(NC(=O)c3cc(OCCNC(=O)C(F)(F)F)ccc3Cl)c2C#N)C1 | > 256 µg/mL | > 256 µg/mL | > 256 µg/mL | > 256 µg/mL | > 256 µg/mL | > 256 µg/mL | > 256 µg/mL |  |  | 102% | 96% |
| N#Cc1c(NC(=O)c2cc(OCC(N)=O)ccc2Cl)sc2c1CCCC2 |  |  |  |  |  |  |  |  |  | 74% | 87% |
| N#Cc1c(NC(=O)c2cccc(OCCCN)c2)sc2c1CCCC2 |  |  |  |  |  |  |  |  |  | 75% | 53% |
| Cl.N#Cc1c(NC(=O)c2cc(S(=O)(=O)NCCN)c(Cl)cc2Cl)sc2c1CCCC2 | > 256 µg/mL | 128 µg/mL | 64 µg/mL | 128 µg/mL | > 256 µg/mL | > 256 µg/mL | 128 µg/mL | 418 µM | 219 µM |  |  |
| N#Cc1c(NC(=O)c2cccc(OCn3cc(Cl)cn3)c2)sc2c1CCC2 |  |  |  |  |  |  |  | 56 µM | 126 µM |  |  |
| Cl.N#Cc1c(NC(=O)c2cc(OCCNC(=N)N)ccc2Cl)sc2c1CCN(Cc1ccc(O)cc1)C2 | 64 µg/mL | 16 µg/mL | 4 µg/mL | 16 µg/mL | 64 µg/mL | 4 µg/mL | 16 µg/mL | 25 µM | 20 µM |  |  |
